Source: ChEMBL document CHEMBL1128586, “Antihyperglycemic N-sulfonyl-1a,2,6,6a-tetrahydro-1H,4H- [1,3]dioxepino[5,6-b]azirines: synthesis, X-ray structure analysis, conformational behavior, quantitative structure-property relationships, and quantitative structure-activity relationships” (J Med Chem, 1995)

Key:
Assay type in all cases: functional
Mus musculus [1] = experiment: Hypoglycemic effect of compound 1 hr after subcutaneous administration of 20 mg/kg dose in alloxanized mice and expressed as percent of initial blood glucose level
How it was run: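 CBA mice of either sex, 20-25 g, made diabetic by single tail-vein alloxan monohydrate 65 mg/kg and tested 48 h later. Compound given sc at 20 mg/kg, dissolved in minimal DMSO and diluted with 0.9% saline. Tail-vein blood sampled before dosing and at 1 h. Glucose measured by enzymatic-colorimetric kit and expressed as percent of the initial sample.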

Mus musculus [2] = experiment: Hypoglycemic effect of compound 1 hr after subcutaneous administration of a 20 mg/kg dose in alloxanized mice and expressed as hypoglycemic activity ratio (hAR) taking metformin as standard
How it was run: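 Alloxan-diabetic CBA mice (65 mg/kg iv alloxan, used after 48 h) received 20 mg/kg sc in DMSO/saline. Glucose was measured enzymatically in tail-vein blood and expressed as %BGL at 1 h. HAR = (100 − %BGL of compound)/(100 − %BGL of metformin), with metformin tested at the same dose and route.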

Mus musculus [3] = experiment: Effect on blood glucose levels in healthy mice at intravenous dose of 5 mg/kg at 40 min
How it was run: (§1)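 Healthy (nondiabetic) fasted animals: CBA mice (20-25 g) or Fischer rats (160-200 g), fasted 16 h before treatment. Single iv or sc dose given at zero time; drug dissolved in minimal DMSO, diluted with 0.9% saline. Tail-vein blood sampled over time; glucose measured by enzymatic-colorimetric kit, expressed as mmol/L whole blood; group sizes 6-12.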

Mus musculus [4] = experiment: Effect on blood glucose levels in healthy mice at intravenous dose of 5 mg/kg at 0 min; how it was run: as §1
Mus musculus [5] = experiment: Effect on blood glucose levels in healthy mice at subcutaneous dose of 100 mg/kg at 120 min; how it was run: as §1
Mus musculus [6] = experiment: Effect on blood glucose levels in healthy mice at intravenous dose of 20 mg/kg at 0 min; how it was run: as §1
Mus musculus [7] = experiment: Effect on blood glucose levels in healthy mice at intravenous dose of 20 mg/kg at 40 min; how it was run: as §1
Mus musculus [8] = experiment: Effect on blood glucose levels in healthy mice at subcutaneous dose of 20 mg/kg at 120 min; how it was run: as §1
Mus musculus [9] = experiment: Effect on blood glucose levels in healthy mice at subcutaneous dose of 20 mg/kg at 60 min; how it was run: as §1
Mus musculus [10] = experiment: Effect on blood glucose levels in healthy mice at intravenous dose of 5 mg/kg at 60 min; how it was run: as §1
Mus musculus [11] = experiment: Effect on blood glucose levels in healthy mice at subcutaneous dose of 20 mg/kg at 0 min; how it was run: as §1
Mus musculus [12] = experiment: Effect on blood glucose levels in healthy mice at subcutaneous dose of 100 mg/kg at 0 min; how it was run: as §1
Mus musculus [13] = experiment: Effect on blood glucose levels in healthy mice at intravenous dose of 20 mg/kg at 60 min; how it was run: as §1
Rattus norvegicus [14] = experiment: Effect on blood glucose levels in healthy rat at subcutaneous dose of 20 mg/kg at 60 min; how it was run: as §1
Mus musculus [15] = experiment: Effect on blood glucose levels in healthy mice at subcutaneous dose of 100 mg/kg at 60 min; how it was run: as §1
Rattus norvegicus [16] = experiment: Effect on blood glucose levels in healthy rat at subcutaneous dose of 20 mg/kg at 0 min; how it was run: as §1

## O=S(=O)(c1ccccc1)N1[C@@H]2COCOC[C@@H]21 (stereo partly specified)
Mus musculus [1]
  BGL: 53%
Mus musculus [2]
  HAR: 3.36

## CC(C)[C@@H]1OC[C@@H]2[C@H](CO1)N2S(=O)(=O)c1ccc([N+](=O)[O-])cc1 (stereo partly specified)
Mus musculus [1]
  BGL: 78%
Mus musculus [2]
  HAR: 1.57

## CN(C)C(=N)NC(=N)N [METFORMIN]
Mus musculus [1]
  BGL: 86%
Mus musculus [2]
  HAR: 1

## COc1ccc(S(=O)(=O)N2[C@@H]3COCOC[C@@H]32)cc1 (stereo partly specified)
Mus musculus [1]
  BGL: 78%
Mus musculus [2]
  HAR: 1.57

## CC(=O)Nc1ccc(S(=O)(=O)N2[C@@H]3COCOC[C@@H]32)cc1 (stereo partly specified)
Mus musculus [1]
  BGL: 37%
Mus musculus [3]
  Blood glucose: 8.61 mM (l of whole blood)-1
Mus musculus [4]
  Blood glucose: 8.35 mM (l of whole blood)-1
Mus musculus [5]
  Blood glucose: 13.17 mM (l of whole blood)-1
Mus musculus [6]
  Blood glucose: 8.83 mM (l of whole blood)-1
Mus musculus [7]
  Blood glucose: 9.3 mM (l of whole blood)-1
Mus musculus [8]
  Blood glucose: 13.15 mM (l of whole blood)-1
Mus musculus [9]
  Blood glucose: 14.41 mM (l of whole blood)-1
Mus musculus [10]
  Blood glucose: 8.72 mM (l of whole blood)-1
Mus musculus [11]
  Blood glucose: 12.43 mM (l of whole blood)-1
Mus musculus [12]
  Blood glucose: 11.72 mM (l of whole blood)-1
Mus musculus [13]
  Blood glucose: 8.82 mM (l of whole blood)-1
Mus musculus [2]
  HAR: 4.5
Rattus norvegicus [14]
  Blood glucose: 5.44 mM (l of whole blood)-1
Mus musculus [15]
  Blood glucose: 12.09 mM (l of whole blood)-1
Rattus norvegicus [16]
  Blood glucose: 5.52 mM (l of whole blood)-1

## O=S(=O)(c1ccc(F)cc1)N1[C@@H]2COCOC[C@@H]21 (stereo partly specified)
Mus musculus [1]
  BGL: 76%
Mus musculus [2]
  HAR: 1.71

## O=S(=O)(c1ccc(Cl)cc1)N1[C@@H]2COCOC[C@@H]21 (stereo partly specified)
Mus musculus [1]
  BGL: 77%
Mus musculus [2]
  HAR: 1.64

## Cc1ccc(S(=O)(=O)N2[C@@H]3COCOC[C@@H]32)cc1 (stereo partly specified)
Mus musculus [1]
  BGL: 94%
Mus musculus [2]
  HAR: 0.42

## CC(=O)Nc1ccc(S(=O)(=O)N2[C@@H]3CO[C@H](C(C)C)OC[C@@H]32)cc1 (stereo partly specified)
Mus musculus [1]
  BGL: 84.8%
Mus musculus [2]
  HAR: 1.08

## CC(=O)Nc1ccc(S(=O)(=O)N2[C@@H]3CO[C@@H](C(C)C)OC[C@@H]32)cc1 (stereo partly specified)
Mus musculus [1]
  BGL: 85%
Mus musculus [2]
  HAR: 1.07

## O=S(=O)(c1ccc(Br)cc1)N1[C@@H]2COCOC[C@@H]21 (stereo partly specified)
Mus musculus [1]
  BGL: 107%
Mus musculus [2]
  HAR: -0.5
